miR122 inh – miR-122 inhibition in Huh7 cells; Huh7 miR-122 Renilla luciferase sensor, 48 h; neutral wells = 0, positive control = 100; activation (reporter increase), % at 12.5 µM; hit rate 0.3% among 340,000;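 active means mean replicate activation score at least 90 and every replicate individually at or above 90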;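 further: higher luciferase means less miR-122 activity so hits act as miR-122 inhibitors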
CAL PDZ FP-1 – inhibitors of human CAL PDZ peptide binding; hit rate 0.92% among 300,000; inhibition, % at 24.9 µM; purified CAL PDZ, TMR-peptide fluorescence polarization, 1 h; Q9HD26; AID 602252;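 active means mean inhibition of at least 30% with at least half of replicates also reaching 30%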
PvdQ inh – P. aeruginosa PvdQ acylase inhibition. purified PvdQ acylase, fluorescence plate reader. inhibition, % at 10 µM. hit rate 0.063% among 340,000. AID 488965; in the data active means inhibition above about 30%, passing the limit was not always enough
CAL PDZ FP-2 – inhibitors of human CAL PDZ peptide binding; purified CAL PDZ, TMR-peptide fluorescence polarization, 1 h; Q9HD26; inhibition, % at 20 µM; hit rate 0.02% among 330,000;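 active means highest replicate inhibition of at least 40%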
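Material: tagged CAL PDZ protein CerCALP, purified; buffer or medium: sodium phosphate/NaCl buffer pH 7.4 with TCEP, IgG, Thesit; also added: fluorescent TMR peptide probe; schedule: 1 h incubation at room temperature before polarization reading; technique: fluorescence polarization from S- and P-plane intensities, G-factor corrected; control set: unlabelled peptide and DMSO controls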
Each line names hits and unclear results; the compound was inactive in the other large screens; ! = a repeat was not active; [ ] = dose if it differs, or a comment. This is a sample that favours compounds with a hit; in the whole collection about 0.95% have one here.

O=C(O)C1CC=CCC1C(=O)NCCCCc1ccccc1 (stereo not given)	CAL PDZ FP-1 82 (no result: miR122 inh)
CNc1nc(-c2ccc3c(c2)CCN3C(=O)c2ccccc2F)c(C)s1	none (no result: CAL PDZ FP-1)
Cc1cc(C(=O)Nc2cccc3c2O[C@H](CN(C)CC2CCCCC2)[C@@H](C)CN([C@@H](C)CO)C3=O)n(C)n1	none (no result: CAL PDZ FP-1, PvdQ inh, CAL PDZ FP-2)
OC(c1ccc(Cl)c(Cl)c1)c1ncc(-c2ccccc2F)[nH]1 (stereo not given)	miR122 inh 104 (no result: CAL PDZ FP-1, PvdQ inh, CAL PDZ FP-2)
CCOC(=O)c1c(-c2ccc(C)s2)csc1NC(=O)c1cccs1	none
O=C(CCc1ccccc1F)N1CCN(c2ccc(C(F)(F)F)cn2)CC1	CAL PDZ FP-1 45 (no result: miR122 inh)
CN1CCC(C2(O)c3ccccc3CSc3sccc32)CC1 (stereo not given)	CAL PDZ FP-1 110 (no result: CAL PDZ FP-2)
CC1CCCCC1NC(=O)CN1C(=O)NC(Cc2ccccc2)(Cc2ccccc2)C1=O (stereo not given)	none
CCc1noc(C)c1C(=O)Nc1nc2c(C)cccc2s1	none
O=C(CC(=O)NN=Cc1ccc2c(c1)CCC2)NN=Cc1ccc2c(c1)CCC2	none (no result: miR122 inh)
CCCS(=O)(=O)NC(=O)C1(C)CCCN(C(=O)c2cccc(Cl)c2)C1 (stereo not given)	none (no result: CAL PDZ FP-1, PvdQ inh, CAL PDZ FP-2)
O=C(N/N=C/c1ccoc1)c1ccccc1Br	CAL PDZ FP-1 39
O=C1CCCC2=C1C(c1ccc3c(c1)OCO3)c1c([nH]n(-c3ccccc3)c1=O)N2 (stereo not given)	miR122 inh 191 (no result: CAL PDZ FP-1)
COc1cc(C(=O)NCCCNC(=O)c2cc(OC)c(OC)c(OC)c2)cc(OC)c1OC	none (no result: CAL PDZ FP-1, PvdQ inh, CAL PDZ FP-2)
CC1CN(C(=O)/C=C/c2ccc([N+](=O)[O-])s2)CC(C)O1 (stereo not given)	CAL PDZ FP-1 39.5 (no result: miR122 inh)
COc1ccc(N(Cc2ccccc2)S(=O)(=O)c2cccc(C(=O)NC3=NCCS3)c2)cc1	miR122 inh 119 (no result: CAL PDZ FP-2)
COc1cccc(C(=O)NNC(=S)NC2CCCCC2)c1	none
Cc1cc(C)c(N2C(=NC(=O)CCCC(=O)O)SC3CS(=O)(=O)CC32)c(C)c1 (stereo not given)	CAL PDZ FP-1 40.8
CCC(C)(C)NC(=O)CN(Cc1ccco1)C(=O)CCC(=O)Nc1nccs1	CAL PDZ FP-1 64
Cc1ccc(S(=O)(=O)N2CCN(C(=O)COC(=O)c3ncc(Cl)c(Cl)c3Cl)CC2)c(C)c1	none (no result: miR122 inh)
CCc1noc(C)c1C(=O)Nc1ncc(C)s1	CAL PDZ FP-1 35
CN(C)S(=O)(=O)N1C(=O)c2ccccc2C1=O	none (no result: miR122 inh, CAL PDZ FP-2)
O=C(Oc1ccc(Cl)c2cccnc12)c1cccnc1	CAL PDZ FP-1 52 (no result: CAL PDZ FP-2)
COc1c(S(=O)(=O)NCCN2CCOCC2)ccc(Cl)c1Cl	none
C[C@@H]1CCCCO[C@H](CN(C)Cc2ccc(C(F)(F)F)cc2)[C@H](C)CN([C@H](C)CO)C(=O)c2cc(N(C)C)ccc2O1	none (no result: CAL PDZ FP-1, PvdQ inh, CAL PDZ FP-2)
Cc1ccc(S(=O)(=O)Cc2cc(F)c([N+](=O)[O-])cc2[N+](=O)[O-])cc1	CAL PDZ FP-1 47
CC(Sc1nc2ccccc2s1)C(=O)NCc1ccc2c(c1)OCO2 (stereo not given)	none
O=C(Cn1cnc2c(nnn2Cc2ccccc2)c1=O)NCc1ccco1	none
C[C@H](CO)N1C[C@H](C)[C@H](CN(C)CC2CC2)Oc2cc(-c3cccnc3)ccc2S1(=O)=O	none (no result: CAL PDZ FP-1, PvdQ inh, CAL PDZ FP-2)
CC(C)CC1NC(=O)N(CC(=O)N(C)C2CCCCC2)C1=O (stereo not given)	CAL PDZ FP-1 108
CCS(=O)(=O)Nc1ccc2c(c1)C(=O)N(C)[C@@H]1CC[C@@H](CC(=O)NCCCN3CCOCC3)O[C@@H]1CO2	none (no result: CAL PDZ FP-1, PvdQ inh, CAL PDZ FP-2)
Cc1c(C(=O)N2CCN(S(=O)(=O)c3ccccc3)CC2)oc2ccc(Br)cc12	CAL PDZ FP-1 32
CN(C)Cc1c(C(=O)N/N=C/c2ccc(OCc3c(F)cccc3Cl)cc2)nnn1-c1nonc1N	CAL PDZ FP-1 77
Cc1cc2nc(/C(C#N)=C/c3ccncc3)[nH]c2cc1C	CAL PDZ FP-1 107
O=C1c2ccccc2C(=O)N1COc1ccc(S(=O)(=O)N2CCOCC2)cc1[N+](=O)[O-]	CAL PDZ FP-1 50
CCC(=O)Nc1cccc(NC(=O)c2ccc3c(c2)OCO3)c1	CAL PDZ FP-1 50
Cc1cccnc1NC(=O)CNC(=O)C1CCCCC1	CAL PDZ FP-1 36
COc1ccc(S(=O)(=O)N(C)C[C@H]2Oc3ccc(NC(=O)Cc4cn(C)c5ccccc45)cc3CC(=O)N([C@@H](C)CO)C[C@@H]2C)cc1	none (no result: CAL PDZ FP-1, PvdQ inh, CAL PDZ FP-2)
CC(C)C[C@@H](CO)NS(=O)(=O)c1c(F)cccc1F	CAL PDZ FP-1 35
COc1cccc(C(=O)N2C[C@H]3[C@@H](c4ccccc42)[C@@H](CO)N3C(=O)c2ccc(F)cc2)c1	miR122 inh 229[16.7 µM] (no result: CAL PDZ FP-1, PvdQ inh, CAL PDZ FP-2)
CC(=O)Nc1ccc2[nH]ccc2c1	none
COc1ccc(C2N(c3ccc(Cl)cc3)C(=O)C3CCCN32)cc1 (stereo not given)	none
COc1cc(C2C3=C(COC3=O)Oc3cc4c(cc32)OCO4)ccc1O (stereo not given)	none
COc1ccc(S(=O)(=O)Nc2cccc3c2O[C@@H](CN(C)CC2CC2)[C@@H](C)CN([C@@H](C)CO)C3=O)cc1	none
C[C@@H]1CN([C@H](C)CO)C(=O)c2cc(NC(=O)Nc3ccccc3)ccc2O[C@@H]1CN(C)S(=O)(=O)c1ccc(Cl)cc1	miR122 inh 100.3[16.7 µM] (no result: CAL PDZ FP-1, PvdQ inh, CAL PDZ FP-2)
COc1ccc(S(=O)(=O)NCc2ccccn2)c(Cl)c1Cl	none
Cc1ccc2nc(C)c(C)nc2c1N	miR122 inh 113.3
COc1cc(OC)c(C(=O)Nc2cccc3ccccc23)cc1OC	CAL PDZ FP-1 33.3
CN(C)S(=O)(=O)c1ccc(NC(=O)CN2CCCCCC2)cc1	CAL PDZ FP-1 133
Nc1nc(NCc2ccc(Cl)cc2)nc(NCCO)c1[N+](=O)[O-]	none
O=C(c1cccc(F)c1)N1CCN(S(=O)(=O)c2ccccc2)CC1	none
COc1ccc(N/N=C(\C#N)C(=N)N2CCCCC2)cc1	CAL PDZ FP-1 49 (no result: miR122 inh)
CN(C)c1ccc(C(=O)OCC(=O)NC2CCCCCC2)cc1	CAL PDZ FP-1 32
Cc1ccc(OCCCCn2ccnc2C)c(C)c1	CAL PDZ FP-1 79 (no result: miR122 inh)
O=C(O)CSCC(=O)N1CCCN(c2ccc(C(F)(F)F)cn2)CC1	none
CC(C)NC(=O)N(C)C[C@@H]1Oc2ccc(NS(C)(=O)=O)cc2CC(=O)N([C@@H](C)CO)C[C@@H]1C	none (no result: CAL PDZ FP-1, PvdQ inh, CAL PDZ FP-2)
COc1ccc2oc(C(=O)N3CCc4ccccc43)c(C)c2c1	miR122 inh 137
Cc1ccc2scc(CN3CCCC3)c2c1	PvdQ inh 38.3 (no result: CAL PDZ FP-1)
CCN(CC(=O)Nc1c(F)cccc1F)C(=O)CCCc1c[nH]c2ccccc12	none
Cc1nc2c(-c3ccccc3)c(C)nn2c(C)c1CCC(=O)O	none
CCOC(=O)c1c(NC(=O)c2cccs2)sc(CC)c1-c1cccs1	CAL PDZ FP-1 31
CC1CC(C)CN(C(=O)/C=C/c2ccc([N+](=O)[O-])s2)C1 (stereo not given)	none (no result: miR122 inh, CAL PDZ FP-1)
CCOC(=O)COc1ccc(/C=C/[N+](=O)[O-])c(OCC(=O)OCC)c1	none (no result: CAL PDZ FP-1)
Cc1csc(C2=C(O)CN(CCc3ccccc3)C2=N)n1	none
COc1ccc(CNC(=O)[C@@H](NC(=O)C2CCN(S(=O)(=O)c3ccc(C)cc3)CC2)C(C)C)cc1OC	none
O=C(NCc1ccccc1)c1ccc(NC(=O)C2CC2)cc1	none
CCOc1ccc(OCc2ccc(C(=O)N3CCCC(C)C3)cc2)cc1 (stereo not given)	none (no result: miR122 inh)
CCN(CC)CCn1c2c(c(SCC(=O)NCc3ccccc3)nc1=O)CCC2	CAL PDZ FP-1 39
